ChEMBL document CHEMBL4138228, “Substituted carbamothioic amine-1-carbothioic thioanhydrides as novel trichomonicidal fungicides: Design, synthesis, and biology” (Eur J Med Chem, 2018)
In brackets after ≈: the same amount, converted by molar mass. Activity calls are given as the source filed them. The rule behind the calls is not given here.

How the values were obtained:
Nakaseomyces glabratus = test: Antifungal activity against Candida glabrata ATCC 2001 after 48 hrs by broth microdilution method; type: functional; conditions: ATCC 2001, 48 h
Method in brief: (§1)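 Broth microdilution per NCCLS guidelines in MOPS-buffered RPMI 1640; starting inoculum 1-5 x 10^3 CFU/mL; plates incubated at 35 °C; MIC recorded after 48 h; fluconazole as reference; experiments repeated three times.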

Candida albicans [1] = test: Antifungal activity against Candida albicans ATCC 66027 after 48 hrs by broth microdilution method; type: functional; conditions: ATCC 66027, 48 h; method in brief: as §1
Candida albicans [2] = test: Antifungal activity against Candida albicans ATCC 14053 after 48 hrs by broth microdilution method; type: functional; conditions: ATCC 14053, 48 h; method in brief: as §1
Candida albicans [3] = test: Antifungal activity against Candida albicans ATCC 10231 after 48 hrs by broth microdilution method; type: functional; conditions: ATCC 10231, 48 h; method in brief: as §1
Candida albicans [4] = test: Antifungal activity against Candida albicans patient isolate after 48 hrs by broth microdilution method; type: functional; method in brief: as §1
[5] = system: Trichophyton mentagrophytes; test: Antifungal activity against Trichophyton mentagrophytes after 48 hrs by broth microdilution method; type: functional; method in brief: as §1
Sporothrix schenckii = test: Antifungal activity against Sporothrix schenckii after 48 hrs by broth microdilution method; type: functional; method in brief: as §1
Cryptococcus neoformans = test: Antifungal activity against Cryptococcus neoformans after 48 hrs by broth microdilution method; type: functional; method in brief: as §1
[6] = Selectivity index, ratio of IC50 for human HeLa cells to MIC for metronidazole-susceptible Trichomonas vaginalis; type: toxicity; conditions: read-out: Selectivity Index
[7] = Selectivity index, ratio of IC50 for human HeLa cells to MIC for metronidazole-resistant Trichomonas vaginalis CDC085 ATCC 50143; type: toxicity; conditions: read-out: Selectivity Index
HeLa = test: Cytotoxicity against human HeLa cells after 24 hrs by MTT assay; type: cell-based
Trichomonas vaginalis [8] = test: Antitrichomonas activity against metronidazole-resistant Trichomonas vaginalis CDC085 ATCC 50143 assessed as decrease in cell viability after 48 hrs by trypan blue exclusion method; type: functional; conditions: CDC085 ATCC 50143, 48 h
Trichomonas vaginalis [9] = test: Antitrichomonas activity against metronidazole-susceptible Trichomonas vaginalis assessed as decrease in cell viability after 48 hrs by trypan blue exclusion method; type: functional
Trichomonas vaginalis [10] = test: Potency index, ratio of metronidazole MIC to test compound MIC for metronidazole-resistant Trichomonas vaginalis CDC085 ATCC 50143; type: functional
Trichomonas vaginalis [11] = test: Selectivity ratio of MIC for metronidazole-resistant Trichomonas vaginalis CDC085 ATCC 50143 to MIC for metronidazole-susceptible Trichomonas vaginalis; type: functional
Candida albicans [12] = test: Antifungal activity against Candida albicans MTCC 183 after 48 hrs by broth microdilution method; type: functional; conditions: MTCC 183, 48 h; method in brief: as §1
Candida parapsilosis = test: Antifungal activity against Candida parapsilosis ATCC 22019 after 48 hrs by broth microdilution method; type: functional; conditions: Lodderomyces parapsilosis, ATCC 22019, 48 h; method in brief: as §1
Trichomonas vaginalis [13] = test: Potency index, ratio of metronidazole MIC to test compound MIC for metronidazole-susceptible Trichomonas vaginalis; type: functional
Plasmodium falciparum [14] = test: Antimalarial activity against chloroquine-sensitive Plasmodium falciparum 3D7 infecetd in RBC after 72 hrs by SYBR Green dye-based fluorescence assay; type: functional, organism-based; conditions: 3D7, Erythrocyte
Plasmodium falciparum [15] = test: Antimalarial activity against chloroquine-resistant Plasmodium falciparum K1 infecetd in RBC after 72 hrs by SYBR Green dye-based fluorescence assay; type: functional, organism-based; conditions: K1, Erythrocyte
Trichomonas vaginalis [16] = test: Antitrichomonas activity against metronidazole-susceptible Trichomonas vaginalis infected in mouse assessed as growth of abscess at 50 to 100 mg/kg, po administered for […] post last dose (reference value: 96.55 mm'2); type: functional
Trichomonas vaginalis [17] = test: Antitrichomonas activity against metronidazole-susceptible Trichomonas vaginalis infected in mouse assessed as growth of abscess at 50 mg/kg, po administered for 7 days measured on day 7 post last dose (reference value: 96.5 mm'2); type: functional
Trichomonas vaginalis [18] = test: Antitrichomonas activity against metronidazole-susceptible Trichomonas vaginalis infected in mouse assessed as growth of abscess at 100 mg/kg, po administered for 7 days measured on day 7 post last dose (reference value: 96.5 mm'2); type: functional
[19] = Cmax in Sprague-Dawley rat at 50 mg/kg, po measured up to 24 hrs by LC-MS/MS analysis; type: ADME, organism-based; design: dose 50 mg/kg, route oral; conditions: in vivo
Method in brief: (§2)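 Male rats fasted 12-16 h before dosing (n = 4 per time point). Each received a single 50 mg/kg oral dose as a 12.5 mg/mL suspension in 1% w/v gum acacia in water, given by feeding needle. Serum was sampled up to 24 h, cleaned up by protein precipitation and assayed by LC-MS/MS (MRM, phenacetin internal standard, linear 1-200 ng/mL). Parameters were derived by non-compartmental analysis.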

[20] = Tmax in Sprague-Dawley rat at 50 mg/kg, po measured up to 24 hrs by LC-MS/MS analysis; type: ADME, organism-based; conditions: in vivo; method in brief: as §2
Rattus norvegicus [21] = test: AUClast in Sprague-Dawley rat at 50 mg/kg, po measured up to 24 hrs by LC-MS/MS analysis; type: ADME, organism-based; design: time < 24 hr, dose 50 mg/kg, route oral; conditions: in vivo; method in brief: as §2
[22] = Elimination half life in Sprague-Dawley rat at 50 mg/kg, po measured up to 24 hrs by LC-MS/MS analysis; type: ADME, organism-based; conditions: in vivo, read-out: beta t1/2 (converted); method in brief: as §2
Rattus norvegicus [23] = test: Clearance in Sprague-Dawley rat at 50 mg/kg, po measured up to 24 hrs by LC-MS/MS analysis; type: ADME, organism-based; conditions: in vivo; method in brief: as §2
Rattus norvegicus [24] = test: Volume of distribution at steady state in Sprague-Dawley rat at 50 mg/kg, po measured up to 24 hrs by LC-MS/MS analysis; type: ADME, organism-based; conditions: in vivo; method in brief: as §2
Trichomonas vaginalis [25] = test: Inhibition of free sulfhydryl group in Trichomonas vaginalis at MIC after 24 hrs by mBBr dye-based fluorescence microscopic method
Method in brief: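 Cells were pelleted (700 xg, 10 min, 4°C) and washed in PBS. They were then labelled in the dark with a fluorometric thiol detector prediluted 100x. Imaging used epifluorescence microscopy through a UV-1A filter, with the same exposure for all samples, and was assessed qualitatively.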

CN(C)C(=S)SC(=S)N1CCN(c2ncccn2)CC1
MIC (Nakaseomyces glabratus): 153 µM (≈ 50.1 µg/mL) | MIC (Candida albicans [1]): 38.2 µM (≈ 12.5 µg/mL) | MIC (Candida albicans [2]): 153 µM (≈ 50.1 µg/mL) | MIC (Candida albicans [3]): 153 µM (≈ 50.1 µg/mL) | MIC (Candida albicans [4]): 153 µM (≈ 50.1 µg/mL) | MIC [5]: 153 µM (≈ 50.1 µg/mL) | MIC (Sporothrix schenckii): 153 µM (≈ 50.1 µg/mL) | MIC (Cryptococcus neoformans): 153 µM (≈ 50.1 µg/mL) | selectivity ratio [6]: 1050 | selectivity ratio [7]: 131 | IC50 (HeLa): > 5000 µM | MIC (Trichomonas vaginalis [8]): 38.2 µM (≈ 12.5 µg/mL) | MIC (Trichomonas vaginalis [9]): 4.77 µM (≈ 1.56 µg/mL) | Ratio (Trichomonas vaginalis [10]): 9.5 | selectivity ratio (Trichomonas vaginalis [11]): 8 | MIC (Candida albicans [12]): 76.5 µM (≈ 25 µg/mL) | MIC (Candida parapsilosis): 153 µM (≈ 50.1 µg/mL) | Ratio (Trichomonas vaginalis [13]): 3.8 | IC50 (Plasmodium falciparum [14]): 0.76 µM | IC50 (Plasmodium falciparum [15]): 1.85 µM | Activity (Trichomonas vaginalis [16]): 1 - 2.5 mm2 | Activity (Trichomonas vaginalis [17]): 1.57 mm2 | Activity (Trichomonas vaginalis [18]): 0.79 mm2 | Cmax [19]: 47.1 ng/mL | Tmax [20]: 2 h | AUClast (Rattus norvegicus [21]): 140.5 ng·h/mL | half-life [22]: 2.6 h | CL (Rattus norvegicus [23]): 81.7 mL/min/kg | Vdss (Rattus norvegicus [24]): 12.6 L/kg | inhibition (Trichomonas vaginalis [25]): Active
